{
  "source": "ChEMBL document CHEMBL4842318",
  "about": "“A γ-lactam siderophore antibiotic effective against multidrug-resistant Pseudomonas aeruginosa, Klebsiella pneumoniae, and Acinetobacter spp” (Eur J Med Chem, 2021)",
  "key": {"Acinetobacter baumannii [1]": {"test_system": "Acinetobacter baumannii", "experiment": "Antibacterial activity against carbapenem susceptible Acinetobacter baumannii isolate PR-340 assessed as bacterial growth inhibition by microdilution method", "format": "functional", "in_short": "(§1)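 Broth microdilution MIC in iron-depleted (Chelex resin-treated) cation-adjusted Mueller-Hinton broth, following the protocol used for siderophore-containing antibiotics. Inoculum was lowered to 6 × 10^4 cfu/mL.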"}, "Acinetobacter baumannii [2]": {"test_system": "Acinetobacter baumannii", "experiment": "Antibacterial activity against carbapenem resistant Acinetobacter baumannii isolate PR-345 assessed as inhibition of bacterial growth in presence of 20 ug/ml sulbactam by microdilution method", "format": "functional", "settings": "dose 20 µg/ml"}, "[3]": {"experiment": "Substrate activity at VIM-2 (unknown origin) assessed as ratio of Kcat to Km by measuring hydrolysis by spectrophotometry", "format": "ADME", "in_short": "(§2)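 Substrate hydrolysis (600 μM start) followed at 336 nm (Δε336 = −4362 M−1 cm−1, 0.2 cm cuvette) to completion; velocities over 10 s intervals along progress curve; Km, Vmax from double reciprocal plot, kcat = Vmax/[E].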"}, "Acinetobacter baumannii [4]": {"test_system": "Acinetobacter baumannii", "experiment": "Antibacterial activity against 98 member subset of carbapenem resistant Acinetobacter baumannii assessed as assessed as inhibition of bacterial growth by microdilution method", "format": "functional", "in_short": "(§3)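 Broth microdilution in Chelex-treated, iron-depleted cation-adjusted Mueller-Hinton broth, following the protocol used for siderophore-containing antibiotics; inoculum lowered to 6 × 10^4 cfu/mL; MIC read as growth inhibition, in μg/mL.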"}, "Acinetobacter baumannii [5]": {"test_system": "Acinetobacter baumannii", "experiment": "Antibacterial activity against carbapenem resistant Acinetobacter baumannii isolate PR-326 assessed as inhibition of bacterial growth in presence of 20 ug/ml sulbactam by microdilution method", "format": "functional", "settings": "dose 20 µg/ml"}, "Pseudomonas aeruginosa [6]": {"test_system": "Pseudomonas aeruginosa", "experiment": "Antibacterial activity against Pseudomonas aeruginosa AR-BANK#0229 infected in sc dosed thigh infection mouse model assessed as reduction in CFU treated four times at 6 hrs interval measured at 26 hrs after infection", "format": "functional, organism-based", "in_short": "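Neutropenic mice (cyclophosphamide) inoculated intramuscularly with 1.02 × 10^6 CFU/mouse. Drug given SC at 50 and 100 mg/kg q6h at 2, 8, 14 and 20 h post-infection. Thighs harvested at 26 h and weighed. Thigh CFU/g compared with the 2 h baseline (Δ reported) and with vehicle, using one-way ANOVA with Dunnett's test.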"}, "[7]": {"experiment": "Plasma concentration in SC dosed CD-1 mouse treated four times at 6 hrs interval measured after 1 hrs", "format": "ADME, organism-based", "in_short": "(§4)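 CD-1 mice dosed SC at 50 mg/kg. Plasma sampled at 0.167 to 24 h, three individual mice per time point, reported as mean and SD in ng/mL.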"}, "Acinetobacter baumannii [8]": {"test_system": "Acinetobacter baumannii", "experiment": "Antibacterial activity against carbapenem resistant Acinetobacter baumannii isolate PR-482 assessed as inhibition of bacterial growth at 1:1 compound to sulbactam concentration by microdilution method", "format": "functional", "in_short": "(§5)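 Iron-depleted (Chelex-treated) cation-adjusted Mueller-Hinton broth microdilution; inoculum 6 × 10^4 cfu/mL. Test agent and sulbactam mixed 1:1 by mass and serially 2-fold diluted together. MIC in μg/mL.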"}, "[9]": {"experiment": "Plasma concentration in SC dosed CD-1 mouse treated four times at 6 hrs interval measured after 2 hrs", "format": "ADME, organism-based", "in_short": "as §4"}, "[10]": {"experiment": "Metabolic stability in CD-1 mouse microsomes assessed as half life", "format": "ADME, Microsome"}, "Acinetobacter baumannii [11]": {"test_system": "Acinetobacter baumannii", "experiment": "Antibacterial activity against carbapenem susceptible Acinetobacter baumannii isolate PR-452 assessed as bacterial growth inhibition by microdilution method", "format": "functional", "in_short": "as §1"}, "COX-1": {"biological_target": "COX-1 (Homo sapiens, UniProt P23219)", "sequence (P23219 whole entry)": "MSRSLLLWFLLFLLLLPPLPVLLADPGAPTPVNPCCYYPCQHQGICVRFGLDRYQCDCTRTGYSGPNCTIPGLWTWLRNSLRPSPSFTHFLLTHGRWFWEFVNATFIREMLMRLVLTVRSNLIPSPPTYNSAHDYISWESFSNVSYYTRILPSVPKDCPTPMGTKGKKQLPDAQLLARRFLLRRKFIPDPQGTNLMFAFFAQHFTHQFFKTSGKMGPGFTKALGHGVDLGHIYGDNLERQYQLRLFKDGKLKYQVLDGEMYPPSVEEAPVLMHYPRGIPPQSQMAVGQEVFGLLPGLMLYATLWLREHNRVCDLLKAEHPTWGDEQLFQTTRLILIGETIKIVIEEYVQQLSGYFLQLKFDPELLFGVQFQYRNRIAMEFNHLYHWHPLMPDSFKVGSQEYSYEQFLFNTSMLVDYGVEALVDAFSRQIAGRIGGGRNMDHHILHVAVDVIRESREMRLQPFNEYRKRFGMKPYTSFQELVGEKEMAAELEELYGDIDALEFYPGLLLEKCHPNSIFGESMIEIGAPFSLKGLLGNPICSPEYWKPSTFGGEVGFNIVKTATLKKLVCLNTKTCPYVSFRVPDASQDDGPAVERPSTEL", "experiment": "Inhibition of COX-1 (unknown origin) at 30 uM"}, "[12]": {"experiment": "Substrate activity at NDM1 (unknown origin) assessed as Kcat by measuring hydrolysis by spectrophotometry", "format": "ADME", "in_short": "as §2"}, "Acinetobacter baumannii [13]": {"test_system": "Acinetobacter baumannii", "experiment": "Antibacterial activity against carbapenem resistant Acinetobacter baumannii isolate PR-342 assessed as bacterial growth inhibition by microdilution method", "format": "functional", "in_short": "as §3"}, "Acinetobacter baumannii [14]": {"test_system": "Acinetobacter baumannii", "experiment": "Antibacterial activity against carbapenem susceptible Acinetobacter baumannii isolate PR-434 assessed as inhibition of bacterial growth in presence of 20 ug/ml sulbactam by microdilution method", "format": "functional", "settings": "dose 20 µg/ml", "in_short": "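MIC by broth microdilution using iron-depleted (Chelex-treated) cation-adjusted Mueller-Hinton broth and 6 × 10^4 cfu/mL inoculum. Compound serially diluted with sulbactam held constant at 20 μg/mL.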"}, "[15]": {"experiment": "Substrate activity at IMP-1 (unknown origin) assessed as ratio of Kcat to Km by measuring hydrolysis by spectrophotometry", "format": "ADME", "in_short": "as §2"}, "[16]": {"experiment": "Antibacterial activity against carbapenem susceptible Acinetobacter nosocomialis isolate PR-365 assessed as bacterial growth inhibition by microdilution method", "format": "functional", "in_short": "as §1"}, "Acinetobacter baumannii [17]": {"test_system": "Acinetobacter baumannii", "experiment": "Antibacterial activity against panel of 198 clinical isolates Acinetobacter baumannii assessed as inhibition of bacterial growth by microdilution method", "format": "functional"}, "Acinetobacter baumannii [18]": {"test_system": "Acinetobacter baumannii", "experiment": "Antibacterial activity against carbapenem resistant Acinetobacter baumannii isolate PR-314 assessed as bacterial growth inhibition by microdilution method", "format": "functional", "in_short": "as §3"}, "Acinetobacter baumannii [19]": {"test_system": "Acinetobacter baumannii", "experiment": "Antibacterial activity against carbapenem resistant Acinetobacter baumannii isolate PR-325 assessed as inhibition of bacterial growth at 1:1 compound to sulbactam concentration by microdilution method", "format": "functional", "in_short": "as §5"}, "Acinetobacter baumannii [20]": {"test_system": "Acinetobacter baumannii", "experiment": "Antibacterial activity against carbapenem susceptible Acinetobacter baumannii isolate PR-478 assessed as bacterial growth inhibition by microdilution method", "format": "functional", "in_short": "as §1"}, "Acinetobacter baumannii [21]": {"test_system": "Acinetobacter baumannii", "experiment": "Antibacterial activity against carbapenem susceptible Acinetobacter baumannii isolate PR-452 assessed as inhibition of bacterial growth at 1:1 compound to sulbactam concentration by microdilution method", "format": "functional", "in_short": "as §1"}, "[22]": {"experiment": "Plasma concentration in SC dosed CD-1 mouse treated four times at 6 hrs interval measured after 0.167 hrs", "format": "ADME, organism-based", "in_short": "as §4"}, "Pseudomonas aeruginosa [23]": {"test_system": "Pseudomonas aeruginosa", "experiment": "Antibacterial activity against wild type Pseudomonas aeruginosa isolate PR-673 leucine at 533 residue assessed as inhibition of bacterial growth by microdilution method", "format": "functional", "in_short": "as §1"}, "[24]": {"experiment": "Plasma concentration in SC dosed CD-1 mouse treated four times at 6 hrs interval measured after 6 hrs", "format": "ADME, organism-based", "in_short": "as §4"}, "Acinetobacter baumannii [25]": {"test_system": "Acinetobacter baumannii", "experiment": "Antibacterial activity against carbapenem susceptible Acinetobacter baumannii isolate PR-464 assessed as inhibition of bacterial growth at 1:1 compound to sulbactam concentration by microdilution method", "format": "functional", "in_short": "(§6)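 Broth microdilution MIC in Chelex-treated, iron-depleted cation-adjusted Mueller-Hinton broth, inoculum 6 × 10^4 cfu/mL. Compound and sulbactam combined 1:1 by mass in a 2-fold dilution series.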"}, "[26]": {"biological_target": "Penicillin-binding protein 3 (Pseudomonas aeruginosa, UniProt Q51504)", "sequence (Q51504 whole entry)": "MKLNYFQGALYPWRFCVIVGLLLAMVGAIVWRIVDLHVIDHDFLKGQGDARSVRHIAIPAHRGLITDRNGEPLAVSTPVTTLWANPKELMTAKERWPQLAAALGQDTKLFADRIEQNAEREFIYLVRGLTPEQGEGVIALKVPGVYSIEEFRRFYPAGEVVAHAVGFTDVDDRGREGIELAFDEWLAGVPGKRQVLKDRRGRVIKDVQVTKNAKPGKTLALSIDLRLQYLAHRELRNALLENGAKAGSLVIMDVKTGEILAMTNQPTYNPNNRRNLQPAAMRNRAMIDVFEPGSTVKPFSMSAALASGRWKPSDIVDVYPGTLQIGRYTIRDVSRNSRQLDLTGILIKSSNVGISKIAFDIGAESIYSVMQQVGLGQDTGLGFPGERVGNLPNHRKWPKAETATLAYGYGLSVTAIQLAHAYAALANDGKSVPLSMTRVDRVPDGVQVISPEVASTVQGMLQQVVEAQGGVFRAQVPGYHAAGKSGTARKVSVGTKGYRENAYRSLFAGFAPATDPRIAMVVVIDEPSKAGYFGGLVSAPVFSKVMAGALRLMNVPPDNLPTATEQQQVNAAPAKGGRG", "experiment": "Inhibition of Pseudomonas aeruginosa PBP3 assessed as reduction in fluorescence intensity using Bocillin-protein as fluorescent substrate preincubated for 20 mins measured after 20 mins by SDS PAGE analysis", "in_short": "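Purified soluble P. aeruginosa PBP3 at 1.6 μM in 10 mM PBS, pH 7.4. Preincubated with increasing compound concentrations for 20 min at 37 °C, then 50 μM Bocillin added for a further 20 min. Stopped with SDS loading dye and 2 min boiling, then run on SDS-PAGE and imaged at 365 nm. IC50 taken as the concentration halving Bocillin-labelled band fluorescence.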"}, "[27]": {"experiment": "Substrate activity at VIM-2 (unknown origin) assessed as Kcat by measuring hydrolysis by spectrophotometry", "format": "ADME", "in_short": "as §2"}, "Acinetobacter baumannii [28]": {"test_system": "Acinetobacter baumannii", "experiment": "Antibacterial activity against carbapenem resistant Acinetobacter baumannii isolate PR-401 assessed as inhibition of bacterial growth at 1:1 compound to sulbactam concentration by microdilution method", "format": "functional", "in_short": "as §5"}, "Acinetobacter baumannii [29]": {"test_system": "Acinetobacter baumannii", "experiment": "Antibacterial activity against carbapenem resistant Acinetobacter baumannii isolate PR-342 assessed as inhibition of bacterial growth at 1:1 compound to sulbactam concentration by microdilution method", "format": "functional", "in_short": "as §5"}, "Acinetobacter baumannii [30]": {"test_system": "Acinetobacter baumannii", "experiment": "Antibacterial activity against carbapenem susceptible Acinetobacter baumannii isolate PR-434 assessed as inhibition of bacterial growth at 1:1 compound to sulbactam concentration by microdilution method", "format": "functional", "in_short": "as §6"}, "[31]": {"experiment": "Substrate activity at NDM1 (unknown origin) assessed as ratio of Kcat to Km by measuring hydrolysis by spectrophotometry", "format": "ADME", "in_short": "as §2"}},
  "data": [
    {"smiles": "CC(C)(O/N=C(\\C(=O)N[C@H]1CN2CC(C(=O)NCCN3C(=O)c4cc(O)c(O)cc4C3=O)=C(C(=O)O)N2C1=O)c1nc(N)sc1Cl)C(=O)O", "values": [
      {"measurement": "MIC", "setting": "Acinetobacter baumannii [1]", "value": "> 16", "unit": "µg/mL"},
      {"measurement": "MIC", "setting": "Acinetobacter baumannii [2]", "value": "≤ 0.25", "unit": "µg/mL"},
      {"measurement": "Kcat/Km", "setting": "[3]", "value": 0.012, "unit": "µM⁻¹ s⁻¹"},
      {"measurement": "MIC90", "setting": "Acinetobacter baumannii [4]", "value": "> 16", "unit": "µg/mL"},
      {"measurement": "MIC", "setting": "Acinetobacter baumannii [5]", "value": "≤ 0.25", "unit": "µg/mL"},
      {"measurement": "Activity", "setting": "Pseudomonas aeruginosa [6]", "value": "Dose-Dependent Effect"},
      {"measurement": "concentration at 1 h", "setting": "[7]", "value": 3280, "unit": "ng/mL"},
      {"measurement": "MIC", "setting": "Acinetobacter baumannii [8]", "value": "> 16", "unit": "µg/mL"},
      {"measurement": "concentration at 2 h", "setting": "[9]", "value": 3070, "unit": "ng/mL"},
      {"measurement": "t1/2", "setting": "[10]", "value": "> 60", "unit": "min"},
      {"measurement": "MIC", "setting": "Acinetobacter baumannii [11]", "value": "> 16", "unit": "µg/mL"},
      {"measurement": "inhibition at 30 µM", "setting": "COX-1", "value": "> 50", "unit": "%"},
      {"measurement": "Kcat", "setting": "[12]", "value": 35, "unit": "s⁻¹"},
      {"measurement": "MIC", "setting": "Acinetobacter baumannii [13]", "value": 16, "unit": "µg/mL"},
      {"measurement": "MIC", "setting": "Acinetobacter baumannii [14]", "value": "≤ 0.25", "unit": "µg/mL"},
      {"measurement": "Kcat/Km", "setting": "[15]", "value": 0.003, "unit": "µM⁻¹ s⁻¹"},
      {"measurement": "MIC", "setting": "[16]", "value": "> 16", "unit": "µg/mL"},
      {"measurement": "MIC50", "setting": "Acinetobacter baumannii [17]", "value": 0.5, "unit": "µg/mL"},
      {"measurement": "MIC90", "setting": "Acinetobacter baumannii [17]", "value": "> 16", "unit": "µg/mL"},
      {"measurement": "MIC", "setting": "Acinetobacter baumannii [18]", "value": "> 16", "unit": "µg/mL"},
      {"measurement": "MIC", "setting": "Acinetobacter baumannii [19]", "value": "> 16", "unit": "µg/mL"},
      {"measurement": "MIC", "setting": "Acinetobacter baumannii [20]", "value": 16, "unit": "µg/mL"},
      {"measurement": "MIC", "setting": "Acinetobacter baumannii [21]", "value": "≤ 0.25", "unit": "µg/mL"},
      {"measurement": "concentration at 0.167 h", "setting": "[22]", "value": 47400, "unit": "ng/mL"},
      {"measurement": "MIC", "setting": "Pseudomonas aeruginosa [23]", "value": "> 16", "unit": "µg/mL"},
      {"measurement": "concentration at 6 h", "setting": "[24]", "value": 1320, "unit": "ng/mL"},
      {"measurement": "MIC", "setting": "Acinetobacter baumannii [25]", "value": "≤ 0.25", "unit": "µg/mL"},
      {"measurement": "IC50", "setting": "[26]", "value": 5, "unit": "µM"},
      {"measurement": "Kcat", "setting": "[27]", "value": 54, "unit": "s⁻¹"},
      {"measurement": "MIC", "setting": "Acinetobacter baumannii [28]", "value": 8, "unit": "µg/mL"},
      {"measurement": "MIC", "setting": "Acinetobacter baumannii [29]", "value": "> 16", "unit": "µg/mL"},
      {"measurement": "MIC", "setting": "Acinetobacter baumannii [30]", "value": 2, "unit": "µg/mL"},
      {"measurement": "Kcat/Km", "setting": "[31]", "value": 0.02, "unit": "µM⁻¹ s⁻¹"}
    ]}
  ]
}
